# Compound activity deposited in PubChem BioAssay by several laboratories.
# STAT3 act: increases IL-6 driven STAT3 reporter signal. U3A cells, IL-6 STAT3-luciferase reporter, luminescence; 100% = signal with IL-6 EC80 alone. activation (% of control), % at 5.6 µM. 190,000 compounds, 0.91% hits;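 active means activation above the screen-wide mean of compound activation plus 3 SD, cut at about 130% in these data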;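 further: 0% = background luminescence of wells with medium and substrate only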
#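 Test system: STAT3-luciferase reporter U3A cells; Detection: reporter luminescence signal; Times: 1 h compound pre-exposure, 6 h IL-6 stimulation, 37 °C; Benchmarks: IL-6-only high control; Also added: IL-6 stimulus at 33 ng/mL final.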
# C8 TRAIL sens: caspase-8 TRAIL sensitization; NB7+C8 cells + TRAIL, ATPlite viability luminescence; inhibition (viability loss, TRAIL sensitization), % at 10 µM; 360,000 compounds, 1% hits; AID 624354;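 active means compounds causing at least 50% loss of cell viability in the single-dose screen, relative to plate controls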
# PPC-1+TRAIL kill: PPC-1 cancer cell killing with TRAIL present | PPC-1 cells + TRAIL, ATPLite viability luminescence | cell killing (% activity), % at 4 µM or 5 µM | 220,000 compounds, 0.41% hits | AID 1443;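 active means cell killing above 50% in the first pass at 4 µM, then a duplicate retest at 5 µM averaging 50% or more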;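 further: plate controls were cells with TRAIL plus DMSO for no effect and medium-only wells lacking cells for full effect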
# STAT3 blocker: inhibitors of IL-6 induced STAT3 signaling; 190,000 compounds, 0.89% hits; U3A cells, IL-6 STAT3-luciferase reporter, luminescence; host cell line lacks STAT1; inhibition, % at 5.5 µM;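 active means inhibition above the mean inhibition across all screened compounds plus 3 SD, cut at about 44% in these data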;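 further: 0% = DMSO only wells and 100% = 100 µM nifuroxazide control wells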
# STAT1 blocker: inhibitors of IFN-gamma induced STAT1 signaling; NIH 3T3 STAT1-luciferase reporter, luminescence; AID 920; 200,000 compounds, 0.35% hits; inhibition, % at 5.5 µM;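 active means inhibition above a set limit, the mean inhibition across all tested compounds plus 3 SD, cut at about 34% in these data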;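 further: 0% = IFN-gamma with DMSO and 100% = IFN-gamma with 300 µM nifuroxazide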
# HSP90 refold inh: inhibitors of HSP90 luciferase refolding in rabbit reticulocyte lysate | luciferase refolding luminescence, 3 h | inhibition, % at 5.6 µM | 290,000 compounds, 0.91% hits | AID 1789;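 active means inhibition above the screen-wide mean plus 3 SD, computed separately per campaign, cut at about 16% in these data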;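 further: 0% = DMSO wells and 100% = 60 µM geldanamycin wells; inhibitors lower the luminescence because luciferase stays unfolded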
# HSP90 confirm: HSP90 inhibition, confirmation assay; 2,300 compounds, 64% hits; rabbit reticulocyte lysate, luciferase refolding luminescence, 3 h; inhibition, % at 5.9 µM; shares compounds with HSP90 refold inh; AID 1846; in the data active means inhibition above about 18%;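 further: 0% = vehicle wells and 100% = reference inhibitor wells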
# luciferase ctr: firefly luciferase inhibition, HSP90 counter-screen; shares compounds with HSP90 refold inh; purified native firefly luciferase, luminescence; inhibition, % at 5.9 µM; 2,300 compounds, 48% hits;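 active means inhibition above the mean inhibition of all tested sample wells plus 3 SD, cut at about 10% in these data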;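 further: 0% = DMSO with luciferase and 100% = wells lacking luciferase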
# Target sequence (P08659 whole entry, looked up): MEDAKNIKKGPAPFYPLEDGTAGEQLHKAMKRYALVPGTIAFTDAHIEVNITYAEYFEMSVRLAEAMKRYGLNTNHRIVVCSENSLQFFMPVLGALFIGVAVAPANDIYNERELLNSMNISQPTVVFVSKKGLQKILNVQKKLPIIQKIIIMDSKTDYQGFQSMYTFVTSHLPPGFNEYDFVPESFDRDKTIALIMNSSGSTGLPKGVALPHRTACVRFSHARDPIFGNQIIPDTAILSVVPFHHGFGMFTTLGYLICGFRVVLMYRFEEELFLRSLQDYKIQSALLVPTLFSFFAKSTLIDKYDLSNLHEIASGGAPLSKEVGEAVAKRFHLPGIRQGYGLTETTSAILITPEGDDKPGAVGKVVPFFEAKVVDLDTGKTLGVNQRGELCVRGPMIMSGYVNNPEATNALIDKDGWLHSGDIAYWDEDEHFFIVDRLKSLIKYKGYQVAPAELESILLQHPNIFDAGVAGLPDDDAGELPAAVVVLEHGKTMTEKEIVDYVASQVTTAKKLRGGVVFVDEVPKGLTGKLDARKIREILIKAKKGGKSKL
# Numbers without * were called inactive; x = not tested or not shown. The list is not random: actives were taken first. Their share in the collection is about 2.3%.
SMILES,STAT3 act,C8 TRAIL sens,PPC-1+TRAIL kill,STAT3 blocker,STAT1 blocker,HSP90 refold inh,HSP90 confirm,luciferase ctr
CCc1nc(NCC2CCCO2)c(C#N)c2c1COC(C)(C)C2 (centres undefined),96,-7,-1,7,6,5,x,x
Cc1ccc(-c2onc3ccc(C4OCCO4)cc23)cc1,97,12,7,5,-17,35*,1,-20
O=CN1CCN(C(C(=O)NC2CCCC2)c2cc3c(cc2[N+](=O)[O-])OCO3)CC1 (centres undefined),100,-20,5,7,-5,0,x,x
Cc1ccc(C)c(OCC(=O)Nn2c(C)nc3ccccc3c2=O)c1,97,7,10,7,6,1,x,x
Cc1nc(NC(=O)c2ccccc2)sc1-c1csc(Nc2ccc(F)cc2)n1,89,x,5,16,-3,44*,31*,-20
O=C(c1ccco1)N(CCC(c1ccccc1)c1ccco1)Cc1ccco1 (centres undefined),121,2,5,-26,-2,-3,x,x
CCOC(=O)c1sc(C)c2c(=O)n(Cc3ccc(Cl)cc3)cnc12,97,-6,x,15,-1,3,x,x
COc1ccc(CCN(/C=C2\Sc3ccccc3C2=O)C(C)=O)cc1OC,x,5,5,x,x,25*,1,-5
Cc1occc1C(=O)N/N=C/c1ccc(N(C)C)cc1,x,31,18,x,x,20*,60*,50*
O=C(O)c1ccc(NS(=O)(=O)c2ccc3c(c2)C(=O)c2ccccc2C3=O)cc1,99,1,1,6,1,28*,2,-7
CCOC(=O)N1N=C(c2ccc(OC)cc2)CC1(O)C(F)(F)F (centres undefined),90,10,30,13,-19,22*,39*,26*
c1ccc2c(c1)[nH]c1c(NCC3CCCO3)ncnc12 (centres undefined),99,-4,3,5,27,32*,-7,-11
COc1cccc(/C=C/c2ccccn2)c1O,x,32,30,x,x,17*,17*,9.9*
CCN(CC)c1ccc2nc3c4ccccc4c(=O)cc-3oc2c1,x,x,x,x,x,47*,48*,32*
CC(C)CC(=O)N1CCC(O)(CS(=O)(=O)Cc2ccccc2Cl)CC1,101,7,10,5,-8,-1,x,x
O=C(NCCc1ccc(Cl)cc1)c1ccc2ccccc2n1,x,-1,x,x,x,-1,x,x
Cc1cccc(C)c1Nc1nnc(SCc2nc3ccccc3s2)s1,130,9,24,-36,-27,2,x,x
O=C(Cc1cccs1)NNC(=S)NCc1ccco1,99,-3,3,7,5,3,x,x
COc1cc(CN2CCN(Cc3ccc(C)cc3)C(CCO)C2)cc(OC)c1O (centres undefined),100,-2,-9,5,1,-3,x,x
COc1ccc(OC)c(N(CC(=O)NCc2ccncc2)S(C)(=O)=O)c1,98,0,-1,0,6,0,x,x
C/C(=C\C(=O)c1ccccc1)NNc1nc2ccccc2s1,113,3,-22,-4,-2,37*,-5,-11
CCOC(=O)c1oc2ccc(S(=O)(=O)n3nc(-c4ccc(OC)cc4)cc3N)cc2c1C,87,18,24,15,-5,-3,x,x
O=C(Nc1nc2ccccc2s1)c1ccc(OCC2CCCO2)cc1 (centres undefined),86,67*,22,19,-87,19*,39*,33*
CN1CCN(Cc2oc(CO)cc(=O)c2O)CC1,104,-3,-3,-7,3,-2,x,x
COc1cccc2c(=O)c(C(=O)NCCc3ccccc3)c[nH]c12,x,-6,x,x,x,x,x,x
COc1ccc(NC(=O)c2ccc3c(c2)OCO3)cc1,x,41,x,x,x,19*,27*,14*
Cc1c(/C(O)=C2\C(=O)C(=O)N(CCN(C)C)C2c2ccco2)cnn1-c1ccccc1 (centres undefined),92,-8,-17,10,13,52*,21*,10*
Clc1ncccc1-c1nnn(-c2ccccc2)n1,x,35,42,x,-34,21*,17*,3
